ChEMBL document CHEMBL1159380, “Marine natural products as novel antioxidant prototypes” (J Nat Prod, 2003)
Active and inactive are the calls of the source. The rule behind the calls is not given here.

Key:
[1] = system: Radical scavenging activity; assay: Antioxidant activity assessed as DPPH free radical scavenging activity by TLC […] assay; assay type: functional
How it was run: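 Compounds were dissolved in DMSO at 2.0 mg/mL and 4.0 μg of each was spotted onto scored silica gel GF TLC plates. Residual DMSO was removed under vacuum. Plates were sprayed with 0.2% (w/v) DPPH in MeOH and radical scavenging was judged visually 30 min after spraying.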

HL-60 = assay: Antioxidant activity against TPA-induced ROS production in human HL60 cells by 2',7'-dichlorodihydrofluorescein diacetate cellular-based assay; assay type: functional, cell-based
How it was run: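 HL-60 cells (1 × 10^6 cells/mL) in RPMI 1640 with 10% FBS and antibiotics, 37 °C, 5% CO2. Cells were pretreated 30 min with a range of test concentrations, then stimulated 30 min with 100 ng/mL TPA, then given DCFH-DA (5 μg/mL) for 15 min. DCF fluorescence was read at 530 nm, and percent inhibition was calculated against TPA-treated controls without test material.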

Compound | IC50 (HL-60; Homo sapiens, HL-60) [µM] | IC50 (HL-60; hl-60) [µM] | Activity [1] | Activity (HL-60)
COc1cc2ccnc3c2c(c1O)N(C)C=C3 [ISOAAPTAMINE] | > 55 |  | Active | 
VITAMIN E [listing 1 of 2 here] |  |  | Active | 
COc1c(OC)c(O)c2c(=O)c(C)c(/C=C/c3cc(OC(C)=O)cc(OC(C)=O)c3)oc2c1OC [HORMOTHAMNIONE DIACETATE] | 18.3 |  | inactive | 
Cc1ccc([C@@H](C)CCCC(C)(C)O)c(O)c1 |  |  |  | inactive
CC(C)=CCC/C(C)=C/Cc1cc(O)c(Br)cc1O [CYMOPOL] | 4 |  | Active | 
OCc1cc(Br)c(O)c(O)c1Cc1ccc(O)c(Br)c1 [AVRAINVILLEOL] | 6.1 |  | Active | 
CC(=O)OC/C=C(\OC(C)=O)C(C)=O | 49 |  | inactive | 
CCC(C)CC(C(=O)N/C=C\c1c[nH]c2ccccc12)N(C)Cc1ccc(O)cc1 (stereo not given) [ARAGILAMIDE] | 11 |  |  | 

The next lines start with results.

IC50 (HL-60; Homo sapiens, HL-60) [µM] | IC50 (HL-60; hl-60) [µM] | Compound | Activity [1] | Activity (HL-60)
209 |  | CC(C)=CCC[C@H](C)c1ccc(C)cc1O |  | 
> 14.6 |  | C/C(=C\Cc1cc(O)c(Br)cc1O)CCCC(C)(C)O | Active | 
> 31 |  | COc1c(OC)c(O)c2c(=O)c(C)c(/C=C/c3cc(O)cc(O)c3)oc2c1OC [HORMOTHAMNIONE] |  | 
> 23 |  | O=C1C(C2=C3c4ccccc4NC3/C(=C\c3ccc(O)cc3)C2=O)=C2C(=Nc3ccccc32)/C1=C\c1ccc(O)cc1 (stereo not given) [SCYTONEMIN] |  | 
9.7 |  | O=C1O[C@H]([C@@H](O)CO)C(O)=C1O [ASCORBIC ACID] | Active | 
27 |  | CC1(C)CCC[C@]2(C)[C@H]3C=C4C=C(O)C(=O)C=C4O[C@@]3(C)CC[C@@H]12 [PUUPEHENONE] | Active | 
> 55 |  | COc1cc2ccnc3c2c(c1OC)NC=C3 [AAPTAMINE] | Active | 
 | 255 | VITAMIN E [listing 2 of 2 here] |  | 
